Measurements: ChEMBL document CHEMBL1145104, “Discovery of a long-chain carbamoyl aminocarnitine derivative, a reversible carnitine palmitoyltransferase inhibitor with antiketotic and antidiabetic activity” (J Med Chem, 2003)
pIC50, pKi: −log10 of the molar value.

What was measured:
[1] = target: T1, Carnitine O-palmitoyltransferase 1, liver isoform (Rattus norvegicus, UniProt P32198); assay: Inhibition of [14C]palmitoyl-CoA and carnitine binding to carnitine palmitoyltransferase I from rat liver mitochondria
T1 sequence (P32198 whole entry): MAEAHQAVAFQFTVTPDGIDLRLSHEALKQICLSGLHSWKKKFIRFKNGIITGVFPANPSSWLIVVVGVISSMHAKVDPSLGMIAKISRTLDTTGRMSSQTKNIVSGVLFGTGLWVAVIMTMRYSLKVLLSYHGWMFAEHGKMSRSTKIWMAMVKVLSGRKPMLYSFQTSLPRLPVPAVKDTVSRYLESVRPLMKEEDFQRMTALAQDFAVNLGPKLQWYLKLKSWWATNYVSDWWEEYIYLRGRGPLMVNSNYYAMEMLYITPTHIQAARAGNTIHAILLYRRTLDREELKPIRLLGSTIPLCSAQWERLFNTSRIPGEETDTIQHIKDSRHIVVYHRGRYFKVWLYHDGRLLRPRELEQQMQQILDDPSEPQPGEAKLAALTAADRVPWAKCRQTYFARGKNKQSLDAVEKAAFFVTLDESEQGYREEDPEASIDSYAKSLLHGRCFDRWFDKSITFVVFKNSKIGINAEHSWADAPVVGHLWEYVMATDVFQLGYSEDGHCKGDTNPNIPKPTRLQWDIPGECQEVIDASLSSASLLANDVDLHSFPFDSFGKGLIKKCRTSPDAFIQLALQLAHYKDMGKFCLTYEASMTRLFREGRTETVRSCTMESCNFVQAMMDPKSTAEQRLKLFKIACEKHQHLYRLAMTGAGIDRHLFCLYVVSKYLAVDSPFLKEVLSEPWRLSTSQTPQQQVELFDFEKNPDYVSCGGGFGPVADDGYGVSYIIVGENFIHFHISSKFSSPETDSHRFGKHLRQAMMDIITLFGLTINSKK
How it was run: (§1)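 Intact mitochondria freshly isolated from the livers of fed male Sprague-Dawley rats, suspended in buffer with 225 mM sucrose. Assay medium at pH 7.5 with [14C]palmitoyl-CoA and L-carnitine, and inhibitor at 0–3 mM. Run 1 min at 37 °C; radiolabelled palmitoylcarnitine formation was measured. IC50 was taken from the inhibition curve; mean of two determinations in triplicate.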

[2] = target: T2, Carnitine O-palmitoyltransferase 1, muscle isoform (Rattus norvegicus, UniProt Q63704); assay: In vitro inhibition of [14C]palmitoyl-CoA and carnitine binding to carnitine palmitoyltransferase I of rat heart mitochondria
T2 sequence (Q63704 whole entry): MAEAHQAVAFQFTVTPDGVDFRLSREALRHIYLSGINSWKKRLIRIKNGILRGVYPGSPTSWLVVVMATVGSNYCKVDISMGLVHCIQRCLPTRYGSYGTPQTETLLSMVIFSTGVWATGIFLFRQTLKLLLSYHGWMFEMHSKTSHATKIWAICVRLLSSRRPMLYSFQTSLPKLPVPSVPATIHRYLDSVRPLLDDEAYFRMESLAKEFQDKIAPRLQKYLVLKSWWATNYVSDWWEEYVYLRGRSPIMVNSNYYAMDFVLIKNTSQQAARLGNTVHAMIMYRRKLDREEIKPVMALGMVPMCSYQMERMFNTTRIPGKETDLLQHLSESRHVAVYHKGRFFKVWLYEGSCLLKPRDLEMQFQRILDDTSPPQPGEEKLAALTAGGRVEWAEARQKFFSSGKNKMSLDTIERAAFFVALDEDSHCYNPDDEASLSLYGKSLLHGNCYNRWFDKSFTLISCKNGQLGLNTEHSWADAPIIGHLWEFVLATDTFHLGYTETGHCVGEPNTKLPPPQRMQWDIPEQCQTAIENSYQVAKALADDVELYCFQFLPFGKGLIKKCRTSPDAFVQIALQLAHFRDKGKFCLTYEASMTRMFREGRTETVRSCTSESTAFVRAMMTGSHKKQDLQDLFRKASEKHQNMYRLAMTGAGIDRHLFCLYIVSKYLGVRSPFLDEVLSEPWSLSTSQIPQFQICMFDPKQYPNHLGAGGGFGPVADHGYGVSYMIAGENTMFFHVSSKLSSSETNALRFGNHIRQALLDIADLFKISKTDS
How it was run: as §1, with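 “hearts” for “livers”, “75” for “225”, “[14C]palmitoyl incorporated into carnitine” for “radiolabelled palmitoylcarnitine formation”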

Mus musculus [3] = assay: Level of glucose in […] mice serum after treating with 50 mg/kg of compound orally for 45 days (originally-673.9+/-44.09 mg/dL); format: functional; conditions: route oral
Rattus norvegicus [4] = organism: Rattus norvegicus; assay: Effective dose of compound that reduces serum beta-hydroxybutyrate levels in rats
Mus musculus [5] = assay: Percent decrease in the liver glycogen level of mice treated with 50 mg/kg of compound orally for 45 days; format: functional; conditions: route oral
How it was run: (§2)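 Male C57BL/KsJ-db/db mice, 8 weeks old, n=8 per group. Dosed orally at 50 mg/kg or an equimolar dose, twice daily for 45 days; controls got 0.5% carboxymethylcellulose vehicle at 10 mL/kg. Sampled 9 h after the last dose, after a 9 h fast. Percent change was calculated against untreated db/db controls.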

Mus musculus [6] = assay: Percent increase of free fatty acids level in serum of mice treated with 50 mg/kg of compound orally for 45 days; conditions: route oral
[7] = target: T1, Carnitine O-palmitoyltransferase 1, liver isoform; assay: Inhibition of rat liver carnitine palmitoyltransferase I; conditions: read-out: Ki app; how it was run: as §1
Mus musculus [8] = assay: Level of fructosamine in […] mice serum after treating with 50 mg/kg of compound orally for 45 days (originally-4.80+/-0.17 mmol/L); format: functional; conditions: route oral
Rattus norvegicus [9] = organism: Rattus norvegicus; assay: Percent decrease of oleoylcarnitine levels in isolated rat hepatocytes at 3 mM compound concentration; No variation
Mus musculus [10] = assay: Percent increase in the liver triglycerides content of mice treated with 50 mg/kg of compound orally for 45 days; conditions: route oral
Mus musculus [11] = assay: Percent decrease in the serum fructosamine level of mice treated with 50 mg/kg of compound orally for 45 days; format: functional; conditions: route oral; how it was run: as §2
Mus musculus [12] = assay: Percent decrease in the serum glucose level of mice treated with 50 mg/kg of compound orally for 45 days; format: functional; conditions: route oral
How it was run: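 Oral dosing of male C57BL/KsJ-db/db mice (8 weeks old, n=8) at 50 mg/kg or an equimolar dose, twice daily for 45 days; vehicle was 0.5% carboxymethylcellulose. Serum was collected 9 h after the last dose, after a 9 h fast. Glucose was measured with an autoanalyzer kit; percent reduction was calculated against untreated db/db controls; Student's t test.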

| Structure (SMILES) | pIC50 [1] | pIC50 [2] | other results |
| --- | --- | --- | --- |
| CCCCCCCNC(=O)N[C@@H](CC(=O)[O-])C[N+](C)(C)C | 4.36 | < 3.52 |  |
| CCCCCCCCCCCCCCNC(=O)N[C@@H](CC(=O)[O-])C[N+](C)(C)C | 5.96 | 4.36 | Level in serum (Mus musculus [3]): 202.6 mg/dL; ED50 (Rattus norvegicus [4]): 14.5 mg/kg; Decrease (Mus musculus [5]): -25%; Increase (Mus musculus [6]): 20%; pKi [7]: 6.44; Level in serum (Mus musculus [8]): 3.37 mM l-1; Decrease (Rattus norvegicus [9]): No variation; Increase (Mus musculus [10]): 38%; Decrease (Mus musculus [11]): -30%; Decrease (Mus musculus [12]): -25% |
| CCCCCCCCOC(=O)N[C@@H](CC(=O)[O-])C[N+](C)(C)C | 5.02 | 4.10 |  |
| CCCCCCCCCNC(=O)N[C@H](CC(=O)[O-])C[N+](C)(C)C | < 3.52 | < 3.52 |  |
| CCCCCCCCCCCNC(=O)N[C@@H](CC(=O)[O-])C[N+](C)(C)C |  | 3.93 |  |
| CCCCCCCCOC(=O)N[C@H](CC(=O)[O-])C[N+](C)(C)C | < 3.52 | < 3.52 |  |
| CCCCCCCCCCCCCCNC(=O)N[C@H](CC(=O)[O-])C[N+](C)(C)C [TEGLICAR] | 4.23 | 3.78 |  |

Further lines, with some results ahead:

| pIC50 [1] | pIC50 [2] | Structure (SMILES) | other results |
| --- | --- | --- | --- |
| 5.22 | < 5.00 | CCCCCCCCCCCCS(=O)(=O)N[C@H](CC(=O)[O-])C[N+](C)(C)C |  |
| 6.15 | 5.47 | CCCCCCCCCCCCS(=O)(=O)N[C@@H](CC(=O)[O-])C[N+](C)(C)C |  |
| 5.74 | < 3.92 | CCCCCCCCCCCCNC(=O)N[C@@H](CC(=O)[O-])C[N+](C)(C)C |  |
| 4.50 | 4.34 | CCCCCCCCCNC(=O)N[C@@H](CC(=O)[O-])C[N+](C)(C)C |  |
